Laboratory results reported in ChEMBL document CHEMBL4431385, “Substituted tetracyclic indole core derivatives of HCV NS5A inhibitor MK-8742” (Bioorg Med Chem Lett, 2016).
Where a chain is given by its changes, count along the chain named.

How the values were obtained:
[1] = target: T1, Nonstructural protein 5A (Hepatitis C virus) (UniProt Q5L478); test: Inhibition of HCV GT1b NS5A assessed as suppression of replicon RNA level by real-time PCR analysis; conditions: Hepatitis C virus subtype 1b
T1 sequence (whole entry): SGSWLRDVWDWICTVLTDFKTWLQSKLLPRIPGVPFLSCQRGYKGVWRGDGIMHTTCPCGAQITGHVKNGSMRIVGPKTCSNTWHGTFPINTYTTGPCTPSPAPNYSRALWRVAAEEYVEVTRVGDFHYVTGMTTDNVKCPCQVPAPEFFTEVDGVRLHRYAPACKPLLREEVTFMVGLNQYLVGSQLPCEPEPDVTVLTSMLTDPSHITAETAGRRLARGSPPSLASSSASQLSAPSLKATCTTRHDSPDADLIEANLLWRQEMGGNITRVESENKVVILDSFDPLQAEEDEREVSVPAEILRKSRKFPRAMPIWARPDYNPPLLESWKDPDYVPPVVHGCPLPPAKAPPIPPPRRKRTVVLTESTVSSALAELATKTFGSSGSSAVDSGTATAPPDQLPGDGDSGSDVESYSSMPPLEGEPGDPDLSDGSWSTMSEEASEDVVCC

[2] = target: T1, Nonstructural protein 5A (Hepatitis C virus); test: Inhibition of HCV GT1a NS5A assessed as suppression of replicon RNA level by real-time PCR analysis; conditions: Hepatitis C virus subtype 1a
[3] = tested on: Nonstructural protein 5A (Hepatitis C virus), Q5L478 [UNDEFINED MUTATION]; test: Inhibition of HCV GT1a NS5A L31V mutant assessed as suppression of replicon RNA level by real-time PCR analysis; conditions: Hepatitis C virus subtype 1a
[4] = target: T1, Nonstructural protein 5A (Hepatitis C virus); test: Inhibition of HCV GT2a NS5A assessed as suppression of replicon RNA level by real-time PCR analysis; conditions: Hepatitis C virus subtype 2a
[5] = tested on: T2, Nonstructural protein 5A (Hepatitis C virus), Q5L478 [Y93H]; test: Inhibition of HCV GT1a NS5A Y93H mutant assessed as suppression of replicon RNA level by real-time PCR analysis; conditions: Hepatitis C virus subtype 1a
T2 sequence (whole entry): T1 sequence (whole entry) with Y93H

[6] = target: T1, Nonstructural protein 5A (Hepatitis C virus); test: Inhibition of HCV GT3a NS5A assessed as suppression of replicon RNA level by real-time PCR analysis; conditions: Hepatitis C virus subtype 3a
[7] = target: T1, Nonstructural protein 5A (Hepatitis C virus); test: Inhibition of HCV GT2b NS5A assessed as suppression of replicon RNA level by real-time PCR analysis; conditions: Hepatitis C virus subtype 2b
Method in brief: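 GT2b replicon, which carries the naturally occurring NS5A 31M resistance-associated variant; potency given as EC90 in nM.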

[8] = target: T1, Nonstructural protein 5A (Hepatitis C virus); test: Inhibition of HCV GT4a NS5A assessed as suppression of replicon RNA level by real-time PCR analysis; conditions: Hepatitis C virus subtype 4a

Compound	EC90 [1] [nM]	EC90 [2] [nM]	EC90 [3] [nM]	EC90 [4] [nM]	EC90 [5] [nM]	EC90 [6] [nM]	EC90 [7] [nM]	EC90 [8] [nM]
COC(=O)N[C@H](C(=O)N1CCC[C@H]1c1ncc(-c2ccc3c(c2)cc2n3[C@H](c3ccccc3)Oc3cc(-c4cnc([C@@H]5CCCN5C(=O)[C@@H](NC(=O)OC)C(C)C)[nH]4)c(F)cc3-2)[nH]1)C(C)C	0.003	0.003	1	0.003	62	1	> 100	0.02
COC(=O)N[C@H](C(=O)N1CCC[C@H]1c1ncc(-c2ccc3c(c2)OCn2c-3c(-c3ccccc3)c3cc(-c4cnc([C@@H]5CCCN5C(=O)[C@@H](NC(=O)OC)C(C)C)[nH]4)ccc32)[nH]1)C(C)C	0.004	0.09	4	0.01	5000	3	204	0.09
COC(=O)N[C@H](C(=O)N1CCC[C@H]1c1ncc(-c2ccc3c(c2)OCn2c-3cc3cc(-c4cnc([C@@H]5CCCN5C(=O)[C@@H](NC(=O)OC)C(C)C)[nH]4)cc(F)c32)[nH]1)C(C)C	0.01	0.1	3	0.1	139	> 10	> 100	0.2
COC(=O)N[C@H](C(=O)N1CCC[C@H]1c1ncc(-c2cc(F)c3c(c2)OC(c2ccccc2)n2c-3cc3cc(-c4cnc([C@@H]5C[C@@H](F)CN5C(=O)[C@@H](NC(=O)OC)C(C)C)[nH]4)ccc32)[nH]1)C(C)C (mixture of isomers)	0.003	0.003	2	0.01	4	0.3	32	0.05
COC(=O)N[C@H](C(=O)N1CCC[C@H]1c1nc(-c2ccc3c(c2)O[C@@H](c2ccccc2)n2c-3cc3cc(-c4c[nH]c([C@@H]5CCCN5C(=O)[C@@H](NC(=O)OC)C(C)C)n4)ccc32)c[nH]1)C(C)C	–	–	–	0.019	–	0.12	–	0.016
COC(=O)N[C@H](C(=O)N1CCC[C@H]1c1ncc(-c2ccc3c(c2)OC(c2ccccc2)n2c-3c(F)c3cc(-c4cnc([C@@H]5C[C@@H](F)CN5C(=O)[C@@H](NC(=O)OC)C(C)C)[nH]4)ccc32)[nH]1)C(C)C (mixture of isomers)	0.003	0.005	2	0.03	2	2	–	0.1
COC(=O)N[C@H](C(=O)N1C[C@H](F)C[C@H]1c1ncc(-c2ccc3c(c2)OC(c2ccccc2)n2c-3cc3cc(-c4cnc([C@@H]5C[C@@H](F)CN5C(=O)[C@@H](NC(=O)OC)C(C)C)[nH]4)ccc32)[nH]1)C(C)C (mixture of isomers)	0.004	0.01	10	0.7	2	2	63	0.2
COC(=O)N[C@H](C(=O)N1CCC[C@H]1c1ncc(-c2ccc3c(c2)c(F)c2n3C(c3ccccc3)Oc3cc(-c4cnc([C@@H]5C[C@@H](F)CN5C(=O)[C@@H](NC(=O)OC)C(C)C)[nH]4)ccc3-2)[nH]1)C(C)C (stereo partly specified)	0.001	0.002	1	0.003	2	0.2	33	0.04
COC(=O)N[C@H](C(=O)N1C[C@H](F)C[C@H]1c1ncc(-c2ccc3c(c2)OC(c2ccccc2)n2c-3c(F)c3cc(-c4cnc([C@@H]5C[C@@H](F)CN5C(=O)[C@@H](NC(=O)OC)C(C)C)[nH]4)ccc32)[nH]1)C(C)C (mixture of isomers)	0.005	0.02	7	0.3	2	8	58	0.3
